Here are results for 3 compounds from ChEMBL document CHEMBL3397016, “SAR-studies of γ-secretase modulators with PPARγ-agonistic and 5-lipoxygenase-inhibitory activity for Alzheimer's disease” (Bioorg Med Chem Lett, 2015).

The target in data set [1] is NOTCH-1 signaling (Neurogenic locus notch homolog protein 1) (Homo sapiens, UniProt P46531). The data set is described as follows: Inhibition of NOTCH-1 signaling (unknown origin) expressed in CHO cells at 0.5 uM after 24 hrs by dual luciferase reporter gene assay. The data set is classed as cell-based. The conditions noted are these: CHO cells expressing NOTCH-1. An outline of the steps: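 Dual luciferase Notch reporter read-out in CHO cells. Test compounds were run at 5–50 µM. The γ-secretase inhibitor LY-411575 was run at 0.5 µM as the reference treatment.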
In general terms: In a reporter assay the amount or activity of a reporter protein is the signal.

The target in data set [2] is T1, Presenilin-1 (Homo sapiens, UniProt P49768). The data set is described as follows: Inhibition of wild-type human presenilin-1 stably overexpressed in CHO cells co-expressing wild-type human amyloid precursor protein assessed as inhibition of amyloid beta 42 formation after 24 hrs by ELISA. The data set is classed as cell-based. (In general: In an ELISA, binding on a coated surface is turned into a signal by an enzyme label.)

Data set [3] addresses T1, Presenilin-1. The data set is described as follows: Activation of wild-type human presenilin-1 stably overexpressed in CHO cells co-expressing wild-type human amyloid precursor protein assessed as amyloid beta 38 formation after 24 hrs by ELISA. Type of data set: cell-based.
The target in data set [4] is T2, Polyunsaturated fatty acid 5-lipoxygenase (Homo sapiens, UniProt P09917).
T2 sequence (P09917 whole entry): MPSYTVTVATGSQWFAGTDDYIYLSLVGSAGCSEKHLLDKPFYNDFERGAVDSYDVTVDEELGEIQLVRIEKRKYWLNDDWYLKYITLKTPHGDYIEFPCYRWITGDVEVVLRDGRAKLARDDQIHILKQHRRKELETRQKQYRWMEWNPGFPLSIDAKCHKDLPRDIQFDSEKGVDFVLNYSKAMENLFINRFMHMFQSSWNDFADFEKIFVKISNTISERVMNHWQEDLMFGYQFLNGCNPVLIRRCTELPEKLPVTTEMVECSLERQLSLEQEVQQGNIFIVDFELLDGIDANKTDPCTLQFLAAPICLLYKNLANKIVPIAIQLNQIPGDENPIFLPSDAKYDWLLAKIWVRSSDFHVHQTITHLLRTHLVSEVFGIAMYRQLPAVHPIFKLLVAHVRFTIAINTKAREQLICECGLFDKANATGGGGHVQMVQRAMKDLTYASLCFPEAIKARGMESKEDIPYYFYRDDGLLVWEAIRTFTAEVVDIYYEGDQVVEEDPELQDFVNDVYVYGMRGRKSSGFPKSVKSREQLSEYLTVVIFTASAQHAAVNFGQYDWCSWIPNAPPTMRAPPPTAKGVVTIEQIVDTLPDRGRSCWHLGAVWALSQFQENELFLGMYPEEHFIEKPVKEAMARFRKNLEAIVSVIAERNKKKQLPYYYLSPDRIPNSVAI
The data set is described as follows: Inhibition of 5-LO in human PMNL assessed as reduction in 5-LO product formation pre-incubated for 15 mins before addition of arachidonic acid substrate by HPLC analysis. To be noted: read-out: IC50.

The target of data set [5] is T3, Prostaglandin G/H synthase 1 (Ovis aries) (UniProt P05979).
T3 sequence (whole entry): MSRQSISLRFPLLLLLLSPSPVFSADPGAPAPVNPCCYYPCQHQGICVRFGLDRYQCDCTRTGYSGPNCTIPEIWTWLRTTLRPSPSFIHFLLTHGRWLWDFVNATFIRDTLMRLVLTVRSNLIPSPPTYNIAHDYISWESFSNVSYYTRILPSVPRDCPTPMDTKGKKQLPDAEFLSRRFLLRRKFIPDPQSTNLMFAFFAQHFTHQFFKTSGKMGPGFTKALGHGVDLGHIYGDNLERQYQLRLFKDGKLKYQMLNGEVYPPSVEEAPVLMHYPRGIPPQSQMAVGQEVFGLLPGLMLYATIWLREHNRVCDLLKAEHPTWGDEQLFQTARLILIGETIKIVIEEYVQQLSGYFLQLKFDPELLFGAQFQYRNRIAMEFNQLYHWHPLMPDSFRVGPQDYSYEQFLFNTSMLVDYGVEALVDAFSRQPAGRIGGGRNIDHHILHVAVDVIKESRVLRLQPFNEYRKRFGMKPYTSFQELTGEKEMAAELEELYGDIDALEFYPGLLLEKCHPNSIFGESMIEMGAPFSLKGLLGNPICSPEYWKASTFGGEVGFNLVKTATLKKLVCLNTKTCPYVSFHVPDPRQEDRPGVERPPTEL
The data set is described as follows: Inhibition of ovine COX1-mediated 12-HHT formation assessed as remaining activity at 10 uM preincubated for 5 mins before arachidonic acid addition by HPLC analysis. An outline of the steps:
(§1)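 Cell-free enzyme assays. Data given either as IC50 or as remaining enzyme activity at 10 µM test concentration.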

The target in data set [6] is T4, Prostaglandin G/H synthase 2 (Homo sapiens) (UniProt P35354).
T4 sequence (whole entry): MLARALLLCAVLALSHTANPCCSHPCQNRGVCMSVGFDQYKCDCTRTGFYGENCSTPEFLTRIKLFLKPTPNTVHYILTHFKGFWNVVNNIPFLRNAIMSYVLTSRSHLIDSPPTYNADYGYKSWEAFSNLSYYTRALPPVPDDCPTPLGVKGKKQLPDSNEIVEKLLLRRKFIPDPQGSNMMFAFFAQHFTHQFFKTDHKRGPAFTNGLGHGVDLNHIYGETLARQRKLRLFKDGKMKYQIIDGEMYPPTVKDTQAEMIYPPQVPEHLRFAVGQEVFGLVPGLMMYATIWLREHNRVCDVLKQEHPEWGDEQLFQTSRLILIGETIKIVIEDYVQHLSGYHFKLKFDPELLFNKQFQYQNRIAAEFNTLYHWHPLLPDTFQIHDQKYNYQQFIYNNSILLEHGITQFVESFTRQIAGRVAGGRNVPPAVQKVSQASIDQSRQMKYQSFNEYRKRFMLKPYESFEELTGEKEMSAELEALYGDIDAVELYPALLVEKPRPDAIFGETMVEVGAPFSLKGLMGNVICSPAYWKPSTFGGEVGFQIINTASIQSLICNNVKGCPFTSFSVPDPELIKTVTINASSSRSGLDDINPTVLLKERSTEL
The data set is described as follows: Inhibition of human recombinant COX2-mediated 12-HHT formation assessed as remaining activity at 10 uM preincubated for 5 mins before arachidonic acid addition by HPLC analysis. The method in brief: as §1

The nature of data set [7]: Cytotoxicity against human Jurkat cells assessed as reduction in cell viability up to 30 uM after 24 to 48 hrs by MTT assay. The data set is classed as cell-based. To be noted: read-out: INH. On the technique in general: Tetrazolium assays rely on reduction of a dye to a coloured formazan, in cell work by metabolically active cells.
The target in data set [8] is T5, Prostaglandin E synthase (Homo sapiens, UniProt O14684).
T5 sequence (O14684 whole entry): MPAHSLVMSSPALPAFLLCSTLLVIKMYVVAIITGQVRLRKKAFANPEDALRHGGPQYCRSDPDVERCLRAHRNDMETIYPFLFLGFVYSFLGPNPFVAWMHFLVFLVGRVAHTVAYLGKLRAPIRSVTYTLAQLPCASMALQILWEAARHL
In words: Inhibition of mPGES-1-mediated PGE2 formation in interleukin-1beta-stimulated human A549 microsomal membranes preincubated for 15 mins before PGH2 addition by RP-HPLC analysis.

Data set [9] addresses T6, Prostaglandin G/H synthase 1 (Ovis aries, UniProt P05979).
T6 sequence (P05979 whole entry): T3 sequence (whole entry)
In words: Inhibition of ovine COX1-mediated 12-HHT formation preincubated for 5 mins before arachidonic acid addition by HPLC analysis. An outline of the steps:
as §1

Data set [10] concerns the target T7, Prostaglandin G/H synthase 2 (Homo sapiens, UniProt P35354).
T7 sequence (P35354 whole entry): T4 sequence (whole entry)
In words: Inhibition of human recombinant COX2-mediated 12-HHT formation preincubated for 5 mins before arachidonic acid addition by HPLC analysis. An outline of the steps:
as §1

Data set [11] has as its target T8, Peroxisome proliferator-activated receptor gamma (Homo sapiens) (UniProt P37231).
T8 sequence (whole entry): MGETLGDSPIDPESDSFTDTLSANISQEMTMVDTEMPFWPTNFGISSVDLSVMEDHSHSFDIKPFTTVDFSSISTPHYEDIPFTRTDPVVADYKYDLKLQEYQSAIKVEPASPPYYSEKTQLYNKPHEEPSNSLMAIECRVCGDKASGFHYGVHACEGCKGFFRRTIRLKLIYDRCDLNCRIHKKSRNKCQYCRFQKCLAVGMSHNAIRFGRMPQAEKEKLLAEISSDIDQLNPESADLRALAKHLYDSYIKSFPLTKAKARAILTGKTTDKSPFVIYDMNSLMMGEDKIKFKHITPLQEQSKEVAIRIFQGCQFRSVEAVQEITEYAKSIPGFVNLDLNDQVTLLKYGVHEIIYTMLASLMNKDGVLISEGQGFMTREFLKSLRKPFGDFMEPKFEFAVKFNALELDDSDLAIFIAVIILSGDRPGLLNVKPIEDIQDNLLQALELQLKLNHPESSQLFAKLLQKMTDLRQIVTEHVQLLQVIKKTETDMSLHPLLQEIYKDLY
In words: Activation of human PPARgamma ligand binding domain expressed in COS7 cells at 3 uM by dual luciferase reporter gene assay. The conditions noted are these: COS-7. Type of data set: cell-based.

The target in data set [12] is T8, Peroxisome proliferator-activated receptor gamma (Homo sapiens). In words: Activation of human PPARgamma ligand binding domain expressed in COS7 cells at 6 uM by dual luciferase reporter gene assay. The conditions noted are these: COS-7. Type of data set: cell-based.
The target of data set [13] is Gamma-secretase. In words: Inhibition of CHAPSO-solubilized gamma-secretase isolated from human SH-SY5Y P2 cell membranes assessed as reduction in Abeta(1 to 42) peptide generation from recombinant C100Flag substrate by electrochemiluminescence assay.

Chain of NOTCH-1 signaling (Neurogenic locus notch homolog protein 1) (P46531 whole entry): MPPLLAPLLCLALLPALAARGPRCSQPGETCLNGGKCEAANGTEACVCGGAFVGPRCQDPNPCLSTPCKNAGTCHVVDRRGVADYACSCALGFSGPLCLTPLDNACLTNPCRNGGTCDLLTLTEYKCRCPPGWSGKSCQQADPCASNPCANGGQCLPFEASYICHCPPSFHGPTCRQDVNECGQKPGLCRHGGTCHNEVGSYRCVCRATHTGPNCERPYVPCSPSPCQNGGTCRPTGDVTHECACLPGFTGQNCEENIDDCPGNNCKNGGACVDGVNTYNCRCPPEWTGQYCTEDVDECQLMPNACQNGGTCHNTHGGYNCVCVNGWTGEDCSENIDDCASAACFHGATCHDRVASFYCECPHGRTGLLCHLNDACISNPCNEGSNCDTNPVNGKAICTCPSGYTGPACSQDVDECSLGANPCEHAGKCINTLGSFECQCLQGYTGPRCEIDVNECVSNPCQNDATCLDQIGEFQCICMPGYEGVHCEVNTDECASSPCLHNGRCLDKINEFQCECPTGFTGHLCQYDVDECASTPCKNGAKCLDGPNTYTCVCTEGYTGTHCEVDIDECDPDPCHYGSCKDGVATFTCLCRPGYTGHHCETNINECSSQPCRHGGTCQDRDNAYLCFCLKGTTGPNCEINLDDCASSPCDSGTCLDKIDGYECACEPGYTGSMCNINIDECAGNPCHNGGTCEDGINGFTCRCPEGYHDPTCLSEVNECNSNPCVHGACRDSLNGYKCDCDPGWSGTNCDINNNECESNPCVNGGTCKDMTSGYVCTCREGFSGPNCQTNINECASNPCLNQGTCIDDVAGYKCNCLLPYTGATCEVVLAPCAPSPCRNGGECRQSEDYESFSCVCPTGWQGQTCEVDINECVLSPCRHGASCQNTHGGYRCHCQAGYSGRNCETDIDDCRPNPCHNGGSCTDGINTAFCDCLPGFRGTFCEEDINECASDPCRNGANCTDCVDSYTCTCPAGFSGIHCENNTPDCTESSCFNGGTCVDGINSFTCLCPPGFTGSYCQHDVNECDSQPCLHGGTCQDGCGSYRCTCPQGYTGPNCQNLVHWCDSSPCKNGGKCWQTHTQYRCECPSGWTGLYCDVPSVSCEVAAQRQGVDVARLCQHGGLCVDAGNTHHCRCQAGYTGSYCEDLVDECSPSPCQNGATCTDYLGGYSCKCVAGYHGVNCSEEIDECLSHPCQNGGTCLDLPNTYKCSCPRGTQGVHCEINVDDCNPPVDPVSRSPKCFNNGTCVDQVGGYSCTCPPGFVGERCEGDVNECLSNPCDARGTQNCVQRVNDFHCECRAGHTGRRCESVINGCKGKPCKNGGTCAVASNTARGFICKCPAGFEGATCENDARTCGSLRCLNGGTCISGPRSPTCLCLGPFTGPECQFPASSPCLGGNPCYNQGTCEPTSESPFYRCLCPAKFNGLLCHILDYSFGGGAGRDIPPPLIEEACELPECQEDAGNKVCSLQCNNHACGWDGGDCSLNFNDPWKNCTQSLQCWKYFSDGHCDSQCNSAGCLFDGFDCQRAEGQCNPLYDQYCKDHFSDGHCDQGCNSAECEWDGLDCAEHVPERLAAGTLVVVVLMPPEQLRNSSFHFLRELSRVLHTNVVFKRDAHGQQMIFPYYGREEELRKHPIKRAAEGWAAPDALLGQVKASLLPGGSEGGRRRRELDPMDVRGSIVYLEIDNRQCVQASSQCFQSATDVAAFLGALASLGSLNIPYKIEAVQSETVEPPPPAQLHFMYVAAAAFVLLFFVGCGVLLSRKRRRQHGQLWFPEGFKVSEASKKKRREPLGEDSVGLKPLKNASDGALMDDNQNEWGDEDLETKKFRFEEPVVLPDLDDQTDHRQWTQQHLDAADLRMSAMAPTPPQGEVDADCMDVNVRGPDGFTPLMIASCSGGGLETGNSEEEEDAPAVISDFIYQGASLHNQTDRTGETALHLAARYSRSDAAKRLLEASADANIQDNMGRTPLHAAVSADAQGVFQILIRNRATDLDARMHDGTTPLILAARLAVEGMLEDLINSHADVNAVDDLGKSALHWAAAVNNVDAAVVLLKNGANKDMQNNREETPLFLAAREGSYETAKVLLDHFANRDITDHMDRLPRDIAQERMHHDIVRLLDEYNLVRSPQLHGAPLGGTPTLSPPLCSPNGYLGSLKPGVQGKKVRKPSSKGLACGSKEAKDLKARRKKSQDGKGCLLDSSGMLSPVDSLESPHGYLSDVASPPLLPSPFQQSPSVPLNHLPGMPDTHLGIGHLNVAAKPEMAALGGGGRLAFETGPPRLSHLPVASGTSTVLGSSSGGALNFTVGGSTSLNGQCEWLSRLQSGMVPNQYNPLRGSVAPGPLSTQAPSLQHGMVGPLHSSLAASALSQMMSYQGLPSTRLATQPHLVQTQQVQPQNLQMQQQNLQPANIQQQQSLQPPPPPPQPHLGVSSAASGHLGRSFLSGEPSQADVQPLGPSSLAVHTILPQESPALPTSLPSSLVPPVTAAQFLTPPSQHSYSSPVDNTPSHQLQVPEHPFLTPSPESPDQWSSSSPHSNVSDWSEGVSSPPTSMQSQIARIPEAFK

As for `C[C@H](NC(=O)[C@@H](O)c1cc(F)cc(F)c1)C(=O)N[C@@H]1C(=O)N(C)c2ccccc2-c2ccccc21`, in [1], the inhibition at 24 h, 0.5 µM is greater than 75%.

For `CCCC/C(=C\c1cc(OCCc2ccc(C(F)(F)F)cc2)ccc1OCc1ccc(C(F)(F)F)cc1)C(=O)O`, the IC50 is 1500 nM in data set [2]; 500 nM in data set [4]; 3100 nM in data set [8]; greater than 10000 nM in data set [9]; greater than 10000 nM in data set [10]. In data set [3], the concentration for a half-maximal effect (EC50) was 1300 nM. For the same compound, the Activity in data set [5] was 66.3%; in data set [6], 72.2%; in data set [11] it was 21%; in data set [12], 72%. In data set [7], the cytotoxicity is greater than 50%.

For the compound `C[C@@H](C(=O)O)c1ccc(-c2ccccc2)c(F)c1` [TARENFLURBIL], the concentration for half-maximal inhibition (IC50) in data set [13] was determined as 307000 nM.

As usually defined, the inhibition is the change of the read-out against control, counted positive when it falls. A higher inhibition goes with a response far below the control. One may read the IC50 as the concentration that inhibits the measured activity by half. A word on the EC50: it is the concentration at which the effect is half-maximal.
